ChEMBL document CHEMBL2434944, “Novel acetamidothiazole derivatives: synthesis and in vitro anticancer evaluation” (Eur J Med Chem, 2013)

Key:
[1] = biological target: T1, Cathepsin K (Homo sapiens, UniProt P43235); experiment: Inhibition of human cathepsin K
T1 sequence (P43235 whole entry): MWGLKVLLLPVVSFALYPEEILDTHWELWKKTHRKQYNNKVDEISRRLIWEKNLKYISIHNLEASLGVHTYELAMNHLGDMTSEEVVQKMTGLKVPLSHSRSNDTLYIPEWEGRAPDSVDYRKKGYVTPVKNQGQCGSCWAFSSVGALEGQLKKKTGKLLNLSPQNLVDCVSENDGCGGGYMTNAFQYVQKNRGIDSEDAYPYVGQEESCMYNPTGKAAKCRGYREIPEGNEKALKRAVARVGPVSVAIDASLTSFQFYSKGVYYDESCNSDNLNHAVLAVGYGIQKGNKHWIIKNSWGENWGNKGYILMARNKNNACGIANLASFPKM

[2] = test system: MDA-MB-435; experiment: Growth inhibition of human MDA-MB-435 cells assessed as cell growth at 10^-5 M after 48 hrs by sulforhodamine B assay relative to control; assay type: functional; details: MDA-MB-435, 48 h, read-out: Activity
In short: (§1)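 NCI-60 single-dose screen at 10^-5 M. Cells grown in RPMI 1640 with 5% FBS and 2 mM L-glutamine, plated at 5,000–40,000 cells/well according to doubling time, and preincubated 24 h at 37°C, 5% CO2. Compound dissolved in DMSO and added. Exposure 48 h. Adherent cells fixed with cold TCA (10% final), suspension cells with 16% final TCA. Read-out is 0.4% SRB staining, dye solubilised in 10 mM Tris, absorbance at 515 nm. Percent growth is calculated against the time-zero plate and untreated control.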

[3] = test system: K562; experiment: Growth inhibition of human K562 cells assessed as cell growth at 10^-5 M after 48 hrs by sulforhodamine B assay relative to control; assay type: functional; details: K562, 48 h, read-out: Activity; in short: as §1
[4] = test system: HCT-15; experiment: Growth inhibition of human HCT15 cells assessed as cell growth at 10^-5 M after 48 hrs by sulforhodamine B assay relative to control; assay type: functional; details: HCT-15, 48 h, read-out: Activity; in short: as §1
[5] = test system: MOLT-4; experiment: Growth inhibition of human MOLT4 cells assessed as cell growth at 10^-5 M after 48 hrs by sulforhodamine B assay relative to control; assay type: functional; details: MOLT-4, 48 h, read-out: Activity; in short: as §1
[6] = test system: NCI-H322M; experiment: Growth inhibition of human NCI-H322M cells assessed as cell growth at 10^-5 M after 48 hrs by sulforhodamine B assay relative to control; assay type: functional; details: read-out: Activity; in short: as §1
[7] = Growth inhibition of human Hs 578T cells assessed as cell growth at 10^-5 M after 48 hrs by sulforhodamine B assay relative to control; assay type: functional; details: read-out: Activity; in short: as §1
[8] = test system: SN12C; experiment: Growth inhibition of human SN12C cells assessed as cell growth at 10^-5 M after 48 hrs by sulforhodamine B assay relative to control; assay type: functional; details: read-out: Activity; in short: as §1
[9] = test system: 786-0; experiment: Growth inhibition of human 786-0 cells assessed as cell growth at 10^-5 M after 48 hrs by sulforhodamine B assay relative to control; assay type: functional; details: 786-0, 48 h, read-out: Activity; in short: as §1
[10] = biological target: T2, Vitamin D3 receptor (Homo sapiens, UniProt P11473); experiment: Inhibition of human vitamin D3 receptor
T2 sequence (P11473 whole entry): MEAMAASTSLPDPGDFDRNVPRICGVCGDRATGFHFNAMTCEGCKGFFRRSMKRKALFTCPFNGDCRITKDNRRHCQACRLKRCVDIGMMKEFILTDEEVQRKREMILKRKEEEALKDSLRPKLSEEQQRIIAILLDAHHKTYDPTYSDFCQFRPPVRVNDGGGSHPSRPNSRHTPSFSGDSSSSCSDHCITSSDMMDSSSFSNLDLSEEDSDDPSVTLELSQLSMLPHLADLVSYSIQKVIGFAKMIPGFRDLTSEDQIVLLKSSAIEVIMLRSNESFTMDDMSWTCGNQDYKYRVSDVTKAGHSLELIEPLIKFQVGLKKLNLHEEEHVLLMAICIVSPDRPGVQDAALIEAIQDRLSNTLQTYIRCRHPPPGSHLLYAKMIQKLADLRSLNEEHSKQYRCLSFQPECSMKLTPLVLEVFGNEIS

[11] = test system: COLO 205; experiment: Growth inhibition of human COLO205 cells assessed as cell growth at 10^-5 M after 48 hrs by sulforhodamine B assay relative to control; assay type: functional; details: COLO 205, 48 h, read-out: Activity; in short: as §1
[12] = biological target: T3, Leukotriene A-4 hydrolase (Homo sapiens, UniProt P09960); experiment: Inhibition of human leukotriene A-4 hydrolase
T3 sequence (P09960 whole entry): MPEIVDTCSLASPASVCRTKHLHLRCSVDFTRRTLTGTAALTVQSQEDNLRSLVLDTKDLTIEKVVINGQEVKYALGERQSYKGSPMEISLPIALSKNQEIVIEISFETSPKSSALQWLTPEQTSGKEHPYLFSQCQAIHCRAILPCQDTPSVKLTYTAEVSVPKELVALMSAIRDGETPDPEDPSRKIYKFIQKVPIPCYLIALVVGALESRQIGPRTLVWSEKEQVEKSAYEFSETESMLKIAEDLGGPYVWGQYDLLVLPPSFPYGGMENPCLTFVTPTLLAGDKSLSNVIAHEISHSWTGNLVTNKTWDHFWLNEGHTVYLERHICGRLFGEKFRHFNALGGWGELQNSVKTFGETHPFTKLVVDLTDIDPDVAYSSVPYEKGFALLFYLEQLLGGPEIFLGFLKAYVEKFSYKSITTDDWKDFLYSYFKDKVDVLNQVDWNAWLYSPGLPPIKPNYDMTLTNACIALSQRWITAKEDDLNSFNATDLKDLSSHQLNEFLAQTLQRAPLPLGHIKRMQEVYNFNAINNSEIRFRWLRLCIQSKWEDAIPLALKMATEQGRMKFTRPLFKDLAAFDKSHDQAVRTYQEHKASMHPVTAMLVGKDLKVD

[13] = test system: U-251; experiment: Growth inhibition of human U251 cells assessed as cell growth at 10^-5 M after 48 hrs by sulforhodamine B assay relative to control; assay type: functional; details: U-251, 48 h, read-out: Activity
In short: (§2)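 NCI-60 single-dose screen, 10^-5 M final. Cells grown in RPMI 1640 with 5% FBS and 2 mM L-glutamine, seeded at 5,000–40,000 cells/well by doubling time. Preincubated 24 h at 37°C, 5% CO2. Compound in DMSO, diluted in medium with gentamicin, then 48 h exposure. Fixed with cold TCA, SRB stained, A515 read. Percent growth vs untreated control, time-zero plate corrected.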

[14] = test system: Malme-3M; experiment: Growth inhibition of human MALME-3M cells assessed as cell growth at 10^-5 M after 48 hrs by sulforhodamine B assay relative to control; assay type: functional; details: read-out: Activity; in short: as §1
[15] = test system: NCI-H460; experiment: Growth inhibition of human NCI-H460 cells assessed as cell growth at 10^-5 M after 48 hrs by sulforhodamine B assay relative to control; assay type: functional; details: NCI-H460, 48 h, read-out: Activity; in short: as §1
[16] = test system: UACC-62; experiment: Growth inhibition of human UACC62 cells assessed as cell growth at 10^-5 M after 48 hrs by sulforhodamine B assay relative to control; assay type: functional; details: UACC-62, 48 h, read-out: Activity; in short: as §2
[17] = Growth inhibition of human NCI-ADR-RES cells assessed as cell growth at 10^-5 M after 48 hrs by sulforhodamine B assay relative to control; assay type: functional; details: read-out: Activity; in short: as §1

SMILES	Ki [1] [µM]	growth at 10 µM [2] [%]	growth at 10 µM [3] [%]	growth at 10 µM [4] [%]	growth at 10 µM [5] [%]	growth at 10 µM [6] [%]	growth at 10 µM [7] [%]	growth at 10 µM [8] [%]	growth at 10 µM [9] [%]	Ki [10] [µM]	growth at 10 µM [11] [%]	Ki [12] [µM]	growth at 10 µM [13] [%]	growth at 10 µM [14] [%]	growth at 10 µM [15] [%]	growth at 10 µM [16] [%]	growth at 10 µM [17] [%]
N=c1scc(-c2ccccc2)n1CC(=O)N1CCOCC1	49.8	101	89.2	99.2	95.2	97.9	101	101	102	24.4	107	8.65	95.1	102	105	92.5	105
N=c1scc(-c2ccc(Cl)cc2)n1CC(=O)N1CCOCC1	44.9	84.6	70.9	89.9	69.2	104	105	86.9	95.5	4.13	101	1.06	88.3	105	99.3	83.2	98.3
